Data on 45 compounds can be found in ChEMBL document CHEMBL1799961, “N-Acylhydrazones as inhibitors of PDE10A” (Bioorg Med Chem Lett, 2011).

Activity calls are given as the source filed them.

Series [1] deals with T1, cAMP and cAMP-inhibited cGMP 3',5'-cyclic phosphodiesterase 10A (Mus musculus, UniProt Q8CA95).
T1 sequence (Q8CA95 whole entry): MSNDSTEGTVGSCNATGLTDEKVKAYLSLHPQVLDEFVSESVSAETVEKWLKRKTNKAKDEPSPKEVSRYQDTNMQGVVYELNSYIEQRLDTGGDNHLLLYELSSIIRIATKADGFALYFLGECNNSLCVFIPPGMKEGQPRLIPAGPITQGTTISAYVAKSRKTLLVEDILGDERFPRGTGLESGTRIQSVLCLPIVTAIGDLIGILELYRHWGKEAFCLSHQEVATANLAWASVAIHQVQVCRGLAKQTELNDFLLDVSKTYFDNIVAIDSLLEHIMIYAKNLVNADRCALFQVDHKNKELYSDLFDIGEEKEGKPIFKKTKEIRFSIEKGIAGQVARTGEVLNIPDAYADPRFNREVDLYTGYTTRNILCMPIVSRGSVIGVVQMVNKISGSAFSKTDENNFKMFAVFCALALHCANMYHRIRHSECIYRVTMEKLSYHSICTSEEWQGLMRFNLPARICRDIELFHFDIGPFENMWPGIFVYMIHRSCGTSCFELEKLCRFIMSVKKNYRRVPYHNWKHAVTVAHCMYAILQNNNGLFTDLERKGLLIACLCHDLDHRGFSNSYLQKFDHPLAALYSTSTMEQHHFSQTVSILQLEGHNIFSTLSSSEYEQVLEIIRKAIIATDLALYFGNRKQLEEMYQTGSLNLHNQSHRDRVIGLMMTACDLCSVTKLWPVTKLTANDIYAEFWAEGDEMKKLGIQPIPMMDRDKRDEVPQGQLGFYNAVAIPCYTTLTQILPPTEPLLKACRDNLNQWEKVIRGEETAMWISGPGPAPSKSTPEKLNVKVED
In words: Inhibition of mouse PDE10A assessed as inhibition of hydrolysis of [3H]cGMP to [3H]GMP after 20 mins by scintillation counting. Put shortly:
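Reaction was started with mouse PDE10 (25 ng/ml final) and run 20 min at 30 °C. Stopped with yttrium silicate SPA beads, scintillation counted 1–2 h later. IC50 from curve fitting.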

A short description of series [2]: Half life in rat at 4 mg/kg, iv. It counts as ADME, organism-based. Further details: dose 4 mg/kg, route intravenous. Particulars: in vivo. The essentials:
(§1)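 Rat pharmacokinetics, dosed iv at 4 mg/kg and po at 9 mg/kg.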

Series [3] in a line: Clearance in rat at 4 mg/kg, iv. It counts as ADME, organism-based. Details: dose 4 mg/kg, route intravenous. Particulars: in vivo. Put shortly:
as §1

Series [4] in a line: Volume of distribution at steady state in rat at 4 mg/kg, iv. As to conditions: in vivo, read-out: Vdss. Details: dose 4 mg/kg, route intravenous. It is filed as ADME, organism-based. Put shortly:
as §1

Series [5] can be described thus: Tmax in rat at 9 mg/kg, po. It is filed as ADME, organism-based. As to conditions: in vivo. Further details: dose 9 mg/kg, route oral. The essentials: as §1
Series [6] is described as follows: Cmax in rat at 9 mg/kg, po. It is filed as ADME, organism-based. Further details: dose 9 mg/kg, route oral. As to conditions: in vivo. Put shortly:
as §1

Series [7] can be described thus: Oral bioavailability in rat at 9 mg/kg. As to conditions: in vivo. It is filed as ADME, organism-based. The essentials:
as §1

Series [8] relates to Mus musculus. The series can be described thus: Behavioral effect in mouse assessed as reduction in conditioned avoidance response at 10 to 30 mg/kg, ip administered 20 mins prior testing. It is filed as functional, organism-based. The essentials: (§2)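 Mice trained in a shuttle-box to avoid foot-shock after a conditional stimulus, until at least 25 avoidances in 30 trials. Dosing was ip in 30 mM H3PO4, 0.2% tween 80, 5% DMSO, 20 min before testing; controls got vehicle. Eight mice per group. Paired-sample t-test compared each animal with its vehicle-injected performance on the previous day.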

The test system of series [9] is Mus musculus. In words: Behavioral effect in ip dosed mouse assessed as reduction in conditioned avoidance response compound administered 20 mins prior testing. It is filed as functional, organism-based. Put shortly:
as §2

In series [10] the test system is Mus musculus. In words: Antipsychotic activity in mouse assessed as inhibition of PCP-induced hyperlocomotion at 20 mg/kg, ip administered 20 mins prior testing. It is filed as functional, organism-based. Further details: dose 20 mg/kg. Put shortly:
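PCP-induced hyperlocomotion in mice: 20 mg/kg ip in 30 mM H3PO4, 0.2% tween 80, 5% DMSO, dosed 20 min before testing; PCP given ip 10 min before testing. Controls got vehicle. Normal activity range 500–1000. Eight mice per group; t-test for each interval.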

The species named for series [11] is Mus musculus. In words: Selectivity ratio of IC50 for mouse PDE1A to IC50 for mouse PDE10A. The essentials: (§3)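 Reaction started by adding enzyme (mouse PDE10 at 25 ng/ml final); 20 min at 30 °C. Stopped with yttrium silicate SPA beads, scintillation read 1–2 h later. IC50s from curve fits; ratio of other-PDE IC50 to PDE10A IC50.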
For series [12], the species on record is Mus musculus. In words: Selectivity ratio of IC50 for mouse PDE2A to IC50 for mouse PDE10A. Put shortly:
as §3

For series [13], the species on record is Mus musculus. In words: Selectivity ratio of IC50 for mouse PDE3A to IC50 for mouse PDE10A. Put shortly:
as §3

The species named for series [14] is Mus musculus. In words: Selectivity ratio of IC50 for mouse PDE4A to IC50 for mouse PDE10A. The essentials:
as §3

Series [15] is filed under the species Mus musculus. The series can be described thus: Selectivity ratio of IC50 for mouse PDE5A to IC50 for mouse PDE10A. The essentials: as §3
The species named for series [16] is Mus musculus. In words: Selectivity ratio of IC50 for mouse PDE7A to IC50 for mouse PDE10A. The essentials: as §3
For series [17], the species on record is Mus musculus. The series can be described thus: Selectivity ratio of IC50 for mouse PDE8A to IC50 for mouse PDE10A. The essentials:
as §3

The species entered for series [18] is Mus musculus. In words: Selectivity ratio of IC50 for mouse PDE9A to IC50 for mouse PDE10A. Put shortly: as §3
For series [19], the species on record is Mus musculus. The series can be described thus: Selectivity ratio of IC50 for mouse PDE11A to IC50 for mouse PDE10A. The essentials:
as §3

Take `COc1cccc(/C=N/NC(=O)CSc2cc(C)nc3ccccc23)c1`: the IC50 (in general, the concentration at which inhibition is half-maximal) in [1] amounted to 1200 nM.
In the case of `COc1ccc2nc(C)cc(SCC(=O)N/N=C/c3cc(OC)c(OC)c(OC)c3)c2c1`, the IC50 in series [1] came out at 8 nM. Also, the half-life (as a rule, the time needed for the level to fall by half in the phase considered) in series [2] is 11.3 h. Besides, the clearance – broadly, the volume of plasma or blood freed of the substance per unit of time – in series [3] is 55 mL/min/kg. Also, the Vd in series [4] was found to be 17.4 L/kg. Besides, the Tmax – broadly, the time from dosing to the highest level – in [5] amounted to 0.25 h. In [6], the Cmax (commonly the maximum level reached in the sampled fluid or tissue) was 539 ng/mL. Besides, the bioavailability (in general, the share of a dose that reaches the circulation, judged against a reference dose that is usually intravenous) in series [7] stood at 21%. Further, the result in the series on Mus musculus [8] was Active. In addition, the Activity entry in the series with Mus musculus [9] is “Dose-dependent effect”. In addition, the inhibition entry in the series with Mus musculus [10] is “Active”. For the same compound, the Ratio IC50 in the series listed under Mus musculus [11], in the series listed under Mus musculus [12], in the series listed under Mus musculus [13], in the series filed under Mus musculus [14], in the series filed under Mus musculus [15] and in the series listed under Mus musculus [16] was > 110 each time. Besides, the Ratio IC50 in the series filed under Mus musculus [17], in the series listed under Mus musculus [18] and in the series listed under Mus musculus [19] was > 110 each time.
`COc1cc(F)c(/C=N/NC(=O)CSc2cc(C)nc3ccccc23)cc1OC`: in [1], the IC50 amounted to 190 nM.
Take `COc1cc(/C=N/NC(=O)CSc2cc(C)nc3ccccc23)cc(C#N)c1OC`: the IC50 in series [1] was found to be 11 nM.
On the same count and under the same terms, in the case of `COc1cc(/C=N/NC(=O)CSc2cc(C)nc3ccccc23)cc(OC)c1OC` it was 10 nM.
Still for that read-out and setting: in the case of `COc1ccc(/C=N/NC(=O)CSc2cc(C)nc3ccccc23)cc1C(F)(F)F` it was 420 nM.
For `COc1cc(/C=N/NC(=O)CSc2cc(C)nc3ccccc23)ccc1F`, the IC50 in series [1] was 190 nM.
As for `COc1cc(Br)c(/C=N/NC(=O)CSc2cc(C)nc3ccccc23)cc1OC`, the IC50 in [1] turned out to be 77 nM.
Still for that read-out and setting: then `COc1cc(/C=N/NC(=O)CSc2cc(C)nc3ccccc23)ccc1C`, with 100 nM; and `COc1cc(/C=N/NC(=O)CSc2cc(C)nc3ccccc23)cc(Br)c1OC`, with 30 nM; and `COc1cc(/C=N/NC(=O)CSc2cc(C)nc3ccccc23)ccc1Cl`, with 87 nM.
The same measure, in the same setting: in the case of `COc1cc(Cl)c(/C=N/NC(=O)CSc2cc(C)nc3ccccc23)cc1OC` it was 200 nM.
On the same count and under the same terms, then `CCOc1cc(/C=N/NC(=O)CSc2cc(C)nc3ccccc23)ccc1OC`, with 260 nM.
As to `COc1cc(/C=N/NC(=O)CSc2cc(C)nc3ccccc23)cc(OC)c1`, the IC50 in series [1] stood at 150 nM.
On the same count and under the same terms, then `COc1cc(/C=N/NC(=O)CSc2ccncn2)cc(OC)c1OC`, with 1070 nM; and `COc1ccc(/C=N/NC(=O)CSc2cc(C)nc3ccccc23)c(Cl)c1OC`, with 4600 nM; and `COc1ccccc1SCC(=O)N/N=C/c1cc(OC)c(OC)c(OC)c1`, with 660 nM.
On the same count and under the same terms, in the case of `COc1cc(/C=N/NC(=O)CSc2cc(C)nc3ccccc23)ccc1C(F)(F)F` it was 250 nM; in that of `COc1cc(/C=N/NC(=O)CSc2ccc3ccccc3n2)cc(OC)c1OC`, 140 nM.
Same read-out and setting: then `COc1ccc(/C=N/NC(=O)CSc2cc(C)nc3ccccc23)cc1OC(F)(F)F`, with 1700 nM; and `COc1ccc(/C=N/NC(=O)COc2cc(C)nc3ccccc23)cc1OC`, with 1600 nM.
Turning to `COc1cc(/C=N/NC(=O)CSc2cc(C)nc3ccccc23)cc(F)c1OC`, the IC50 in [1] was determined as 51 nM.
As to `COc1ccc(/C=N/NC(=O)CSc2cc(C)nc3ccccc23)cc1OC(C)C`, the IC50 in series [1] turned out to be 660 nM.
On the same count and under the same terms, then `COc1cc(/C=N/NC(=O)CN(C)c2cc(C)nc3ccccc23)cc(OC)c1OC`, with 360 nM.
Still for that read-out and setting: in the case of `COc1cc(/C=N/NC(=O)CSc2ccc(-c3ccccc3)cc2)cc(OC)c1OC` it was 260 nM.
Same read-out and setting: in the case of `COc1ccc(/C=N/NC(=O)CSc2cc(C)nc3ccccc23)c(Br)c1OC` it was 4800 nM; in that of `COc1ccc(/C(C)=N/NC(=O)CSc2cc(C)nc3ccccc23)cc1OC`, 180 nM.
Regarding `COc1cc(/C=N/NC(=O)CSc2ccncc2)cc(OC)c1OC`, the IC50 in series [1] worked out at 550 nM.
Same read-out and setting: then `COc1ccc(/C=N/NC(=O)CSc2cc(C)nc3ccccc23)cc1OC`, with 49 nM; and `COc1cc(/C=N/NC(=O)CSc2cc(C)nc3ccccc23)cc(Cl)c1OC`, with 45 nM.
On the same count and under the same terms, then `COc1ccc(/C=N/NC(=O)CSc2cc(C)nc3ccccc23)cc1Cl`, with 220 nM; and `COc1cc(/C=N/NC(=O)CSc2cc(C)nc3ccccc23)ccc1C#N`, with 160 nM; and `COc1ccc(/C=N/NC(=O)CSc2cc(C)nc3ccccc23)cc1F`, with 620 nM.
Still for that read-out and setting: then `COc1cc(/C=N/NC(=O)CSc2ccc(OC(F)(F)F)cc2)cc(OC)c1OC`, with 860 nM; and `COc1cc(/C=N/NC(=O)CSc2cc(C)nc3ccccc23)cc(OC)c1C#N`, with 14 nM; and `COc1cc(/C=N/NC(=O)CSc2cc(C)nc3ccccc23)cc(OC)c1Br`, with 4.8 nM.
Regarding `COc1cc(/C=N/N(C)C(=O)CSc2cc(C)nc3ccccc23)cc(OC)c1OC`, the IC50 in [1] stood at 26 nM.
Still for that read-out and setting: then `COc1cc(/C=N/NC(=O)CSc2ccnc3ccccc23)cc(OC)c1OC`, with 24 nM.
Still for that read-out and setting: then `COc1cc(/C=N/NC(=O)CSc2ccc([N+](=O)[O-])c3ccccc23)cc(OC)c1OC`, with 100 nM.
Same read-out and setting: then `COc1cc(/C=N/NC(=O)CSc2cccc3cccnc23)cc(OC)c1OC`, with 190 nM; and `Cc1cc(SCC(=O)N/N=C/c2ccc(OC(F)F)c(OC(F)F)c2)c2ccccc2n1`, with 310 nM.
Regarding `COc1ccc(/C=N/NC(=O)CNc2cc(C)nc3ccccc23)cc1OC`, in series [1], the IC50 came to 8000 nM.
On the same count and under the same terms, in the case of `COc1cc(/C=N/NC(=O)CSc2cc(C)nc3ccccc23)ccc1Br` it was 93 nM; in that of `COc1cc(/C=N/NC(=O)CSc2ccnc3cc(Cl)ccc23)cc(OC)c1OC`, 28 nM; in that of `COc1ccc(/C=N/NC(=O)CSc2cc(C)nc3ccccc23)cc1`, 1400 nM.
